# Assay results reported in the EternaBench riboswitch data.
# Tested on: MS2 coat protein
# Experiment: apparent Kd, MS2 coat protein; higher = weaker binding; RNA-MaP array; FMN 200 µM where present
# In short: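 The apparent Kd is reported as the median of filtered per-cluster binding-curve fits. To get these curves, designs transcribed by stalled E. coli RNA polymerase on Illumina sequencing-chip clusters were titrated with SNAP-549-labelled MS2 coat protein from 0.7 or 1.5 nM, doubling to 3 µM. Titrations were run without and then with constant ligand in 100 mM Tris-HCl pH 7.5, 80 mM KCl, 4 mM MgCl2, BSA, DTT, yeast tRNA and Tween-20, and green signal was normalised to red-channel RNA signal and control-cluster median Fmax.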
# [1] = designed as: ON switch for flavin mononucleotide, no ligand
# [2] = ligand present: flavin mononucleotide, designed as: ON switch for flavin mononucleotide
# [3] = designed as: OFF switch for flavin mononucleotide, no ligand
# [4] = ligand present: flavin mononucleotide, designed as: OFF switch for flavin mononucleotide
Sequence,apparent Kd [1] [nM],apparent Kd [2] [nM],apparent Kd [3] [nM],apparent Kd [4] [nM]
AAAAAAAAAACUCAGGAUAUAGAUUGUUGAACAUGAGGAUCACCCAUGUAGUGAAAAGCGAAAAACUAGAAGGGAGGAAAAAAAAA,82.5,46,–,–
AAAAAAAAAGUAUAGGAUAUCCGAGUGGUAACAUGAGGAUCACCCAUGUGAAGAAAGGAAGAUGAGGAGAAGGAUACAAAAAAAAA,125,48.5,–,–
AAAAAACAUGAGGAUCACCCAUGUAAAAAAAUCGCAGGAUAUAGGGUCGCGAAAGCGACCCUAGAAGGGCGAUCCU,260,87.7,–,–
AAAAAACAUGAGGAUCACCCAUGUCCUCGGACGUGAGGAUAUGUACAGACUUCGGUCUGUACAGAAGGCACGUCAA,512,446,–,–
AAAAAACAUGAGGAUCACCCAUGUGAGGAUAUUAAAAAUAAGAAGGCAUAAAAAAAAAUAAGAAGGCACAUGAA,–,–,31.7,44.8
AAAAAGCGAGGAUAUACAUGAGGAUCACCCAUGUCAAAAGAAUAUAAAGAAAUAGGAAGUAGAAGGCGCAAAAA,–,–,55.9,56
AAAAAGGCAGGAUAUACAAAACAGGGAAACCUGAAAAGGAAACAUGAGGAUCACCCAUGUAGAAGGGCCAAGAA,–,–,24.9,35.3
AAAAAGGGAGGAUAUACAUGAGUAGAUCGUGUAAAAAAAAUACAUGAGGAUCACCCAUGUAGAAGGCCCAAAAA,–,–,231,88.2
AAAAAGGUAGGAUAUACGAAAAAAAAGGGUAAAAUAAAUAAACAUGAGGAUCACCCAUGUAGAAGGACCAAAAA,–,–,25.3,64.4
AAAAAGUGAGGAUAUACAUGAGAAAAAAAAAUGUAAAAAAAACAUGAGGAUCACCCAUGUAGAAGGCACAAAAA,–,–,49.7,82.7
AAAAAGUGAGGAUAUACGAGGAGAAACAACAAACAAACAAAACAUGAGGAUCACCCAUGUAGAAGGCACAAAAA,–,–,21.1,26.2
AAAAAGUGAGGAUAUGCGCUGUCCUGUAGACACGAGCAGUCGUAGAAGGCACAUGAGGAUCACCCAUGUUUAAA,–,–,27.6,20.2
AAAAAGUGAGGAUAUGGAAAAAAAAAAAAAAAAAAAAAAAACCAGAAGGCACAUGAGGAUCACCCAUGUAAAAA,–,–,39.6,39.4
AAAAAUCCAGCGCAGGAUAUCGCAGGGUGCACAUGAGGAUCACCCAUGUGUACCCAAACACCCUGCGAGAAGGGCGUUGGAAAAAA,11.2,9.68,–,–
AAAAAUCGAGGAUAUACAUGAGGAUCACCCAUGUGGGACCAAGAAAACACAAAAGAAAGUAGAAGGCGAUAAAA,–,–,29.2,113
AAAACACAUGAGGAUCACCCAUGUAUCUGGACCAUAGGAUAUCCGCGCCCACUAGGGUAUGGAGAAGGGUGAGCCC,161,122,–,–
AAAACAGAUGGAGGAUAUAGUGUAUGGGCCGUAACGGGAGUAUCGCGCAGACUAGAAGGCCAUUUACAUGAGGAUCACCCAUGU,164,56.5,–,–
AAAACGGUAGGAUAUACAUGAGGAUCACCCAUGUUAAAUUUAAAAAUAAAAUUAAAAUGUAGAAGGACCAAAAA,–,–,32,32.3
AAAACGUGAGGAUAUGCACCAACCAAGGUUUUUCGGGUACGACAUGAGGAUCACCCAUGUAGAAGGCACGCAAA,–,–,26.4,32

Sequence,apparent Kd [1] [nM],apparent Kd [2] [nM],apparent Kd [3] [nM],apparent Kd [4] [nM]
AAAAGCAUCCAGUAUCAAAAUACAUGAGGAUCACCCAUGUAGCAGGAUAUCAACGUUCCCGACGGUGAGAAGGGCUAUAUGUUG,–,–,7.47,9.26
AAAAGGCUAGGAUAUACAUGAGGAUCACCCAUGUGUACUGGACAUGCGGUAUGCGUAUGUAGAAGGAGUAUAAA,–,–,14.4,21.6
AAAAGUUCAGGAUAUACAUGAGGAUCACCCAUGUAGAAAGGAAGUGUAAAAAAAAAGUGUAGAAGGGAGCAUGA,–,–,31.7,29.1
AAAAUAAGAACAGGAUAUGUGGGUUCGAAGAGUAAAGCUCUCCACAUGAGGAUCACCCAUGUGCCACAGAAGGGUUCGGGUGAU,58,11.8,–,–
AAAAUCUAUAGAGGAUAUCCAUACACUACAUACGGAGAAGGCUAACAAUCAUGAGGACAUGAGGAUCACCCAUGUUGUGACCAU,24.8,17.2,–,–
AAAAUGUAAGGAUAUCGUCCCGUAAAUAUCGGGAAAAUUGUCGAGAAGGUACAUGAGGAUCACCCAUGUUCCUG,–,–,16.7,18.2
AAAAUGUGAGGAUAUCAGGUGUGCUAGCGUACUGGUACAUCUGAGAAGGCACAUGAGGAUCACCCAUGUUUCUU,–,–,21.5,79.7
AAACACGGACAUGAGGAUCACCCAUGUGGCGAAAGCCUUGGGAGAAGGCCGAUAGCAAAGCUAUCGGAGGAUAUCCAUACCGUG,19.8,7.72,–,–
AAACAUGUCCGAGGAUAUCUAGAAACAUUUUUAAGAGAAGGCGGACAUGAGGAUCACCCAUGUCUCUCCUCAUCAAAUCCAAGU,–,–,15.6,68
AAACCUAUAGGAUAUACAUGAGGAUCACCCAUGUUGCGAUUUUUUAGGUAACAGAUCCGUAGAAGGGUAGGUUA,–,–,23.8,57.6
AAAGAACAUGAGGAUCACCCAUGUGAGGAUAUGCGAAAACCGCUGACAAACCAGACGGGCAGAAGGCAUAUGGU,–,–,56.2,76.3
AAAGAAGAAAGACAGGAUAUGGAUGGGUAAACAUGAGGAUCACCCAUGUAUAAGAAAGAAAGAAACCAGAAGGGUCAAAAGAAAA,165,33.6,–,–
AAAGGGAUUACGGAGGAUAUGGAAAAAAAAACAUGAGGAUCACCCAUGUCAAAAAAAAAAAAGGACCAGAAGGCCGUAAUCUCAAA,27.3,18.9,–,–
AAAUAAACUACCAAAAUAUCCUCACAUGAGGAUCACCCAUGUCAGGAUAUUUGUCCUAAAAGGACAGAGAAGGGACGUGGUAGA,–,–,5.63,10.7
AAAUAAACUAGCAAAAUUUCCUCACAUGAGGAUCACCCAUGUAAGGAUAUCUGUCCUAAAAGGACAGAGAAGGUACGUGCUAGG,–,–,4.53,4.63
AAAUAAAUUAGCAUGAUAUCUUCACAUGAGGAUCACCCAUGUCAGGAUAUUUGUCCUAAAAGGACAGAGAAGGGACAUGCUAUA,–,–,5.78,7.76
AAAUAACCUAGCAAAAUUUCCUAACAUGAGGAUCACCCAUGUAGAAGGCUGUCCUAAAAUAGGACAGAGGAUAUACGUGCUAGG,–,–,5.01,7
AAAUAACCUAGCAAAAUUUCCUCACAUGAGGAUCACCCAUGUAGAAGGUUAACCUAAUAUAGGAUAAAGGAUAUACGUGCUAGG,–,–,7.58,19.9
AAAUACCGGUGAGGAUAUUUAUAAUAGAACUUUAUGAUAUACAUGAGGAUCACCCAUGUUACUUUAAAGAAGGCAUCGGAUAAA,–,–,18.8,15

Sequence,apparent Kd [1] [nM],apparent Kd [2] [nM],apparent Kd [3] [nM],apparent Kd [4] [nM]
AAAUCAGCAGGAUAUGCGAUGUUAUGCUAGAUAGCGGGACCACAUGAGGAUCACCCAUGUAGAAGGGCUAGAUA,–,–,34.9,16.8
AAAUCAGCAGGAUAUGCGAUGUUGUGCUAGAUAGCGGGACCACAUGAGGAUCACCCAUGUAGAAGGGCUAGAUA,–,–,51.4,18.9
AAAUGCCUGUCGAUGCUCGACAUGAGGAUCACCCAUGUAUAGCAGGAUAUGCAGACCUGACUCGUGCAGAAGGGCUAUACCUAA,–,–,12.6,64.3
AAAUUAAGAAGAGGAUAUUGACAUGAGGAUCACCCAUGUAUUUGGGAGUGUUUACUGAAUUCUUACGAGAAGGUUUACGAACUU,–,–,278,211
AAAUUAGGGAGAGGAUAUUGACAUGAGGAUCACCCAUGUAUUUGGGAGUGUUUACUGAAUUCUUACGAGAAGGCUUACGAAAUU,–,–,320,255
AAAUUUAACGAAGGAUAUGCUGACAUGAGGAUCACCCAUGUGUGCUUUGUGUUGCUGAAAUGGGAGCAGAAGGUCGUAUACAUA,–,–,–,128
AAAUUUUGUCAAGGAUAUGUAUAAAAGAGAAGAAAACAUGAGGAUCACCCAUGUAUAUGGUGGGAACAGAAGGUGAUUAAGUAA,–,–,354,271
AACACAACAUGAAACAUGAGGAUCACCCAUGUUGUUUGUAAUCAGGAUAUGAUCUCAAGAAUGAAUUAGAAGGGAUAUGGAUUU,31.8,39.6,–,–
AACACGAGAGGUGUUGUCUAAUCACAUGAGGAUCACCCAUGUAAGGAUAUCGCGGCUAUCGGCAUCGAGAAGGUACAGGGUGCA,–,–,165,58.9
AACAGGCGUGCCCUGAGUCCACAUGAGGAUCACCCAUGUGAGAGAAGGACCCUCGAGAGAGUUGGGUAGGAUAUCUCCGAUGGG,–,–,24,57.5
AACAGUACAGGAUAUACAUGAGGAUCACCCAUGUGAGACUUAAGUGGCGUACCACAAAGUAGAAGGGUACUGGA,–,–,94.7,545
AACAGUGCUAAUAAAUAAGAUCUACAUGAGGAUCACCCAUGUAAGGAUAUCGUCAGGAAUACUGACGAGAAGGUACAUGCACUG,–,–,15,25.9
AACAUCCAAGCGCCCGGGUGGAGGAGAAGGCGGACAUGAGGAUCACCCAUGUGCAGCCACAAGUCCGAGGAUAUCCUUUGUGUU,–,–,10.6,20.2
AACAUGAGGAUCACCCAUGUCCCACCAGAAGGCUGGCGGCCACGGUAACGGCCGUGGCAAAUAACAGAGGAUAUGGUGAAUGCA,66.3,17.9,–,–
AACCUAUUACAGAAGGCCAGCUACAUGAGGAUCACCCAUGUCGAGUCAUGGAGGAUAUGUAGUAAUUUACUCACAGAUGAGUGA,22.9,5.07,–,–
AACGCUAGACUAGGAUAUCGUUUACAUGAGGAUCACCCAUGUAAAGGGUAUUGUCGUCAUACGAACGAGAAGGAGUCGGUAAAU,–,–,10.4,26.5
AACUCGUCAGGAUAUGCGCGCAGUUAAUACGCUUCGCAAUUGCAGAAGGGACAUGAGGAUCACCCAUGUAAAUA,–,–,32.1,33.1
AACUCGUUAGGAUAUACCGCCAACGAUACCUCGUGAAACAUACAUGAGGAUCACCCAUGUAGAAGGAGCGAGCA,–,–,16.9,23.3
